According to ChEMBL document CHEMBL4229380, “Arylureas derived from colchicine: Enhancement of colchicine oncogene downregulation activity” (Eur J Med Chem, 2018):
Values belong to the compound of their own block, whether it stands above or below them.

Key:
HT-29 [1] = test: Effect on c-MYC gene expression in human HT-29 cells assessed as c-MYC level at 25 uM after 48 hrs by RT-qPCR analysis; assay type: functional
Outline: (§1)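 HT-29 cells at 70–80% confluence were seeded at 1.5×10^5 per well and left 24 h, then treated 48 h, with DMSO as control. Total RNA was extracted and VEGF-A, c-Myc and hTERT were quantified by TaqMan qPCR, normalized to β-actin and to living cell number. Results are % expression versus control, at least three measurements.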

HT-29 [2] = test: Effect on VEGF protein expression in human HT-29 cells assessed as secreted VEGF level in culture media at 25 uM after 48 hrs by ELISA
HT-29 [3] = test: Induction of apoptosis in human HT-29 cells assessed as viable cells at 25000 nM after 48 hrs by Annexin V-FITC staining-based flow cytometric analysis (reference value: 82 +/- 1%); assay type: functional; details: HT-29, 48 h, read-out: Activity
HT-29 [4] = test: Induction of apoptosis in human HT-29 cells assessed as apoptotic cells at 25000 nM after 48 hrs by Annexin V-FITC staining-based flow cytometric analysis (reference value: 13 +/- 3%); assay type: functional
HT-29 [5] = test: Effect on hTERT gene expression in human HT-29 cells assessed as hTERT level at 25 uM after 48 hrs by RT-qPCR analysis; assay type: functional; outline: as §1
HT-29 [6] = test: Induction of apoptosis in human HT-29 cells assessed as necrotic cells at 25000 nM after 48 hrs by Annexin V-FITC staining-based flow cytometric analysis (reference value: 2 +/- 6%); assay type: functional
HT-29 [7] = test: Effect on VEGFR2 protein expression in human HT-29 cells assessed as VEGFR2 level at 25 uM after 48 hrs by ELISA; assay type: functional
Outline: (§2)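 HT-29 cells (1.5×10^5 per well, 24 h pre-culture) were treated 48 h and washed in PBS. They were lysed in Tris pH 7.4 buffer with detergents, phosphatase inhibitors, PMSF and protease inhibitors. Lysates were adjusted to 200 µg/mL protein (Bradford) and total c-Myc or VEGFR-2 was measured by sandwich ELISA kit. Values are % of DMSO control, ≥3 measurements.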

HT-29 [8] = test: Effect on c-MYC protein expression in human HT-29 cells assessed as c-MYC level at 25 uM after 48 hrs by ELISA; assay type: functional; outline: as §2
HT-29 [9] = test: Effect on VEGF gene expression in human HT-29 cells assessed as VEGF level at 25 uM after 48 hrs by RT-qPCR analysis; assay type: functional; outline: as §1
HT-29 [10] = test: Effect on VEGFR2 protein expression in human HT-29 cells assessed as VEGFR2 level at 20 nM after 48 hrs by ELISA; assay type: functional; outline: as §2
HT-29 [11] = test: Effect on VEGF gene expression in human HT-29 cells assessed as VEGF level at 20 nM after 48 hrs by RT-qPCR analysis; assay type: functional; outline: as §1
HT-29 [12] = test: Effect on hTERT gene expression in human HT-29 cells assessed as hTERT level at 20 nM after 48 hrs by RT-qPCR analysis; assay type: functional; outline: as §1
HT-29 [13] = test: Effect on VEGF protein expression in human HT-29 cells assessed as secreted VEGF level in culture media at 20 nM after 48 hrs by ELISA
HT-29 [14] = test: Antiproliferative activity against human HT-29 cells after 2 days by MTT assay; assay type: functional, cell-based; details: HT-29, 48 h
Outline: (§3)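 Cells (5×10^3 per well) in DMEM with 10% FBS, glucose, glutamine and antibiotics were exposed to serial dilutions (stocks in DMSO) for 2 days at 37 °C, 5% CO2. MTT was added for 3 h, formazan was dissolved in DMSO and absorbance read at 490 nm. Viability was taken as % of untreated cells. IC50 was read graphically from three independent experiments.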

HT-29 [15] = test: Effect on c-MYC protein expression in human HT-29 cells assessed as c-MYC level at 20 nM after 48 hrs by ELISA; assay type: functional; outline: as §2
HeLa = test: Antiproliferative activity against human HeLa cells after 2 days by MTT assay; assay type: functional, cell-based; details: 48 h; outline: as §3
HT-29 [16] = test: Induction of apoptosis in human HT-29 cells assessed as necrotic cells at 20 nM after 48 hrs by Annexin V-FITC staining-based flow cytometric analysis (reference value: 2 +/- 6%); assay type: functional
HT-29 [17] = test: Induction of apoptosis in human HT-29 cells assessed as viable cells at 20 nM after 48 hrs by Annexin V-FITC staining-based flow cytometric analysis (reference value: 82 +/- 1%); assay type: functional; details: HT-29, 48 h, read-out: Activity
HT-29 [18] = test: Effect on c-MYC gene expression in human HT-29 cells assessed as c-MYC level at 20 nM after 48 hrs by RT-qPCR analysis; assay type: functional; outline: as §1
HT-29 [19] = test: Induction of apoptosis in human HT-29 cells assessed as apoptotic cells at 20 nM after 48 hrs by Annexin V-FITC staining-based flow cytometric analysis (reference value: 13 +/- 3%); assay type: functional
HEK293 = test: Antiproliferative activity against human HEK293 cells after 2 days by MTT assay; assay type: cell-based; details: HEK293, 48 h; outline: as §3
MCF7 = test: Antiproliferative activity against human MCF7 cells after 2 days by MTT assay; assay type: functional, cell-based; details: MCF7, 48 h; outline: as §3
HT-29 [20] = test: Induction of apoptosis in human HT-29 cells assessed as apoptotic cells at 40 nM after 48 hrs by Annexin V-FITC staining-based flow cytometric analysis (reference value: 13 +/- 3%); assay type: functional
HT-29 [21] = test: Effect on c-MYC gene expression in human HT-29 cells assessed as c-MYC level at 25 nM after 48 hrs by RT-qPCR analysis; assay type: functional; outline: as §1
HT-29 [22] = test: Induction of apoptosis in human HT-29 cells assessed as necrotic cells at 40 nM after 48 hrs by Annexin V-FITC staining-based flow cytometric analysis (reference value: 2 +/- 6%); assay type: functional
HT-29 [23] = test: Effect on VEGF gene expression in human HT-29 cells assessed as VEGF level at 25 nM after 48 hrs by RT-qPCR analysis; assay type: functional; outline: as §1
HT-29 [24] = test: Effect on VEGF protein expression in human HT-29 cells assessed as secreted VEGF level in culture media at 25 nM after 48 hrs by ELISA
HT-29 [25] = test: Induction of apoptosis in human HT-29 cells assessed as viable cells at 40 nM after 48 hrs by Annexin V-FITC staining-based flow cytometric analysis (reference value: 82 +/- 1%); assay type: functional; details: HT-29, 48 h, read-out: Activity
HT-29 [26] = test: Effect on hTERT gene expression in human HT-29 cells assessed as hTERT level at 25 nM after 48 hrs by RT-qPCR analysis; assay type: functional; outline: as §1
HT-29 [27] = test: Effect on c-MYC protein expression in human HT-29 cells assessed as c-MYC level at 25 nM after 48 hrs by ELISA; assay type: functional; outline: as §2
HT-29 [28] = test: Effect on VEGFR2 protein expression in human HT-29 cells assessed as VEGFR2 level at 25 nM after 48 hrs by ELISA; assay type: functional; outline: as §2

Compound: CCN(CC)CCNC(=O)c1c(C)[nH]c(/C=C2\C(=O)Nc3ccc(F)cc32)c1C [SUNITINIB]
Activity (HT-29 [1]): 47% | Activity (HT-29 [2]): 45% | viability at 25 µM (HT-29 [3]): 75% | Activity (HT-29 [4]): 22% | Activity (HT-29 [5]): 68% | Activity (HT-29 [6]): 3% | Activity (HT-29 [7]): 90% | Activity (HT-29 [8]): 100% | Activity (HT-29 [9]): 46%

IC50 (HT-29 [14]): 15 nM | IC50 (HeLa): 18 nM | IC50 (MCF7): 25 nM
Compound: COc1cc2c(c(OC)c1OC)-c1ccc(OC)c(=O)cc1[C@@H](NC(=O)Nc1ccccc1C(F)(F)F)CC2
Activity (HT-29 [10]): 100% | Activity (HT-29 [11]): 101% | Activity (HT-29 [12]): 107% | Activity (HT-29 [13]): 82% | Activity (HT-29 [15]): 99% | Activity (HT-29 [16]): 1% | viability at 0.02 µM (HT-29 [17]): 96% | Activity (HT-29 [18]): 107% | Activity (HT-29 [19]): 4% | IC50 (HEK293): 19 nM

Compound: COc1cc2c(c(OC)c1OC)-c1ccc(OC)c(=O)cc1[C@@H](NC(C)=O)CC2 [COLCHICINE]
Activity (HT-29 [20]): 73% | Activity (HT-29 [21]): 37% | Activity (HT-29 [22]): 1% | IC50 (HT-29 [14]): 13 nM | Activity (HT-29 [23]): 55% | Activity (HT-29 [24]): 40% | IC50 (HeLa): 14 nM | viability at 0.04 µM (HT-29 [25]): 26% | Activity (HT-29 [26]): 87% | Activity (HT-29 [27]): 63% | IC50 (HEK293): 13 nM | IC50 (MCF7): 20 nM | Activity (HT-29 [28]): 94%
